Reference: ChEMBL document CHEMBL1123307, “Peptides as receptor selectivity modulators of opiate pharmacophores” (J Med Chem, 1986)
Counter-ions that a name gives are not always drawn. Residues, ends and D or L forms follow the SMILES beside them. *: point of attachment. X2 = O=C(N/N=C1/CC[C@@]2(O)[C@H]3Cc4ccc(O)c5c4[C@@]2(CCN3CC2CC2)[C@H]1O5)*; X1 = CN1CC[C@]23c4c5ccc(O)c4O[C@H]2/C(=N\NC(=O)*)CC[C@@]3(O)[C@H]1C5

Assays:
Mu-type opioid receptor = Mu-type opioid receptor (Cavia porcellus, UniProt P97266); assay: Binding affinity against Opioid receptor mu 1 of guinea pig brain membranes using 0.5 nM of [3H]naloxone as radioligand
Chain of Mu-type opioid receptor (P97266 whole entry): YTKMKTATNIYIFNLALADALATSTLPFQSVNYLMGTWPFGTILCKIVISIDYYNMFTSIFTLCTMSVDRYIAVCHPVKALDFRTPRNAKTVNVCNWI
In short: (§1)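 Incubations in 50 mM Tris buffer, pH 7.4, with 100 mM NaCl and bacitracin (50 μg/mL).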

[1] = molecular target: Kappa-type opioid receptor (Cavia porcellus, UniProt P41144); assay: Binding affinity against Opioid receptor kappa 1 of guinea pig brain membranes using 1 nM of (-)-[3H]ethylketazocine as radioligand; in short: as §1
Chain of Kappa-type opioid receptor (P41144 whole entry): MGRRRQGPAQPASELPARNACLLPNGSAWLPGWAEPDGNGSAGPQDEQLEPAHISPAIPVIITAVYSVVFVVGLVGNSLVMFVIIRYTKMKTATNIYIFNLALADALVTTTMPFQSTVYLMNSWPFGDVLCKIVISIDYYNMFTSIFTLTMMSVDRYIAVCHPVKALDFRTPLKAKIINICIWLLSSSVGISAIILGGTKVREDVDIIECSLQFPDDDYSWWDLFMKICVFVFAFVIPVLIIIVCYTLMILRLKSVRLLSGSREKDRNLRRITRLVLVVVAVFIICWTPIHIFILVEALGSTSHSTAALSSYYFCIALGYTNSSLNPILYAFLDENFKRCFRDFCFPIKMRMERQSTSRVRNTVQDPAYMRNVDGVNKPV

Structure (SMILES)	Ki (Mu-type opioid receptor)	Ki [1]
CC[C@H](C)[C@H](NC(=O)[C@H](CCCNC(=N)N)NC(=O)[C@H](CCCNC(=N)N)NC(=O)[C@H](CC(C)C)NC(=O)[C@H](Cc1ccccc1)NC(=O)CNC(=O)CNC(=O)[C@@H](N)Cc1ccc(O)cc1)C(=O)OC	340 nM	40 nM
CC[C@H](C)[C@H](NC(=O)[C@H](CCCN=C(N)N)NC(=O)[C@H](CCCN=C(N)N)NC(=O)[C@H](CC(C)C)NC(=O)[C@H](Cc1ccccc1)NC(=O)N/N=C1/CC[C@@]2(O)[C@H]3Cc4ccc(O)c5c4[C@@]2(CCN3C)[C@H]1O5)C(=O)OC (X1-FLRRI-OMe)	15.5 nM	9.8 nM
CC[C@H](C)[C@H](NC(=O)[C@H](CCCN=C(N)N)NC(=O)[C@H](CCCN=C(N)N)NC(=O)[C@H](CC(C)C)NC(=O)[C@H](Cc1ccccc1)NC(=O)N/N=C1/CC[C@@]2(O)[C@H]3Cc4ccc(O)c5c4[C@@]2(CCN3CC2CC2)[C@H]1O5)C(=O)OC (X2-FLRRI-OMe)	2.3 nM	2.2 nM
CC(C)CC(NC(=O)C(Cc1ccccc1)NC(=O)N/N=C1/CC[C@@]2(O)C3Cc4ccc(O)c5c4C2(CCN3C)[C@H]1O5)C(=O)O (some centres undefined)	14.8 nM	96 nM
CC(C)CC(NC(=O)C(Cc1ccccc1)NC(=O)N/N=C1/CC[C@@]2(O)C3Cc4ccc(O)c5c4C2(CCN3CC2CC2)[C@H]1O5)C(=O)O (some centres undefined)	0.76 nM	2.8 nM
NC(=O)N/N=C1/CC[C@@]2(O)C3Cc4ccc(O)c5c4C2(CCN3CC2CC2)[C@H]1O5 (some centres undefined) [NALTREXONE SEMICARBAZONE]	0.48 nM	2.6 nM
CN1CCC23c4c5ccc(O)c4O[C@H]2/C(=N\NC(N)=O)CC[C@@]3(O)C1C5 (some centres undefined) [OXYMORPHONE SEMICARBAZONE HYDROCHLORIDE]	14.5 nM	179 nM
